Reference: ChEMBL document CHEMBL4602651, “Development of selective mono or dual PROTAC degrader probe of CDK isoforms” (Eur J Med Chem, 2020)
pIC50: −log10 of the molar value. Calls of active or inactive are those of the source. The calls are words filed in the database; no cut-off is given here.

Key:
[1] = target: T1, Protein cereblon/Cyclin-dependent kinase 2/Cyclin-dependent kinase 9 (Homo sapiens, UniProt P24941+P50750+Q96SW2); assay: Protac activity at CRBN/CDK2/CDK9 in AR-negative human PC3 cells assessed as CDK2 degradation at 250 nM preincubated with pomalidomide for 2 hrs and measured after 8 hrs by Western blot analysis; type: cell-based; details: PC-3
Method in brief: (§1)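 PC-3 cells pretreated 2 h with 5 µM DMSO, FN-1501, pomalidomide or MG-132, then exposed to degrader at 250 nM for 8 h. Lysates probed for CDK2 and CDK9, β-tubulin as loading control. 50 µg protein per lane, 10% SDS-PAGE, chemiluminescent detection.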

L02 = assay: Cytotoxicity against human LO2 cells assessed as reduction in cell viability after 5 days by CCK-8 assay; type: cell-based; details: L02, 120 h
Method in brief: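 Cells seeded at 3 × 10^3 per well for 24 h, then dosed in 10-point, 3-fold serial dilution from 10 µM. CCK-8 added after 5 days, 4 h at 37 °C, absorbance at 450 nm. IC50 averaged from three separate determinations (at least two independent runs, duplicate wells). PC-3 grown in DMEM/F12 (1:1), LO2 in RPMI 1640, both with 10% FBS.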

[2] = target: T1, Protein cereblon/Cyclin-dependent kinase 2/Cyclin-dependent kinase 9; assay: Protac activity at CRBN/CDK2/CDK9 in human MCF7 cells assessed as CDK9 degradation at 0.25 to 10 uM after 12 hrs by Westernblot analysis; type: cell-based
Method in brief: (§2)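 22Rv1, HCT-116 (RPMI 1640, 10% FBS) and MCF-7 cells treated with degrader at indicated concentrations for 12 h. CDK2 and CDK9 blotted with β-tubulin loading control.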

[3] = target: T1, Protein cereblon/Cyclin-dependent kinase 2/Cyclin-dependent kinase 9; assay: Protac activity at CRBN/CDK2/CDK9 in AR-negative human PC3 cells assessed as CDK9 degradation at 250 nM preincubated with pomalidomide for 2 hrs and measured after 8 hrs by Western blot analysis; type: cell-based; details: PC-3; method in brief: as §1
[4] = target: T1, Protein cereblon/Cyclin-dependent kinase 2/Cyclin-dependent kinase 9; assay: Protac activity at CRBN/CDK2/CDK9 in human HCT116 cells assessed as CDK2 degradation at 0.25 to 10 uM after 12 hrs by Westernblot analysis; type: cell-based; details: HCT-116; method in brief: as §2
PC-3 [5] = assay: Induction of cell cycle arrest in human PC3 cells assessed as accumulation at G0/G1 phase at 1 uM after 48 hrs by propidium iodide staining based flow cytometry (reference value: 59.80%); type: functional
PC-3 [6] = assay: Induction of cell cycle arrest in human PC3 cells assessed as accumulation at G2/M phase at 3 uM after 48 hrs by propidium iodide staining based flow cytometry (reference value: 22.24%); type: functional
[7] = target: T1, Protein cereblon/Cyclin-dependent kinase 2/Cyclin-dependent kinase 9; assay: Protac activity at CRBN/CDK2/CDK9 in AR-negative human PC3 cells assessed as induction of CDK9 protein degradation at 30 uM after 12 hrs by Western blot analysis; type: cell-based; details: PC-3
Method in brief: (§3)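 PC-3 cells (5 × 10^5 per well) treated 12 h at single concentrations (50 nM, 500 nM, 1, 5 or 30 µM). RIPA lysates (50 µg) run on 10% SDS-PAGE and immunoblotted for CDK2, CDK5, CDK9 with β-tubulin loading control, then detected by chemiluminescence. Band intensities quantified densitometrically.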

PC-3 [8] = assay: Induction of cell cycle arrest in human PC3 cells assessed as accumulation at G0/G1 phase at 250 nM after 48 hrs by propidium iodide staining based flow cytometry (reference value: 59.80%); type: functional
[9] = target: T1, Protein cereblon/Cyclin-dependent kinase 2/Cyclin-dependent kinase 9; assay: Protac activity at CRBN/CDK2/CDK9 in AR-negative human PC3 cells assessed as CDK9 degradation at 250 nM preincubated with FN-1501 for 2 hrs and measured after 8 hrs by Western blot analysis; type: cell-based; details: PC-3; method in brief: as §1
[10] = target: T1, Protein cereblon/Cyclin-dependent kinase 2/Cyclin-dependent kinase 9; assay: Protac activity at CRBN/CDK2/CDK9 in human 22Rv1 cells assessed as CDK9 degradation at 0.25 to 10 uM after 12 hrs by Westernblot analysis; type: cell-based; details: CWR22R; method in brief: as §2
CDK2/Cyclin A2 = CDK2/Cyclin A2 (Homo sapiens, UniProt P24941); assay: Inhibition of tracer K10 binding to NanoLuc-CDK2/Cyclin A (unknown origin) expressed in human HEK293 cells after 1 hr in presence of ATP by NanoBRET assay; type: cell-based
Method in brief: (§4)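 Cell-based target engagement run by a contract lab. HEK293 cells pretreated with NanoBRET Tracer K-10, then exposed to compound for 1 h with 10 µM ATP, and BRET signal read. 10-point, 3-fold dilutions from 1 µM. Staurosporine reference used 4-fold dilutions from 20 µM. IC50 from sigmoidal dose-response fit.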

CDK9/cyclin T1 = CDK9/cyclin T1 (Homo sapiens, UniProt P50750); assay: Inhibition of tracer K10 binding to NanoLuc-CDK9/Cyclin T1 (unknown origin) expressed in human HEK293 cells after 1 hr in presence of ATP by NanoBRET assay; type: cell-based; method in brief: as §4
PC-3 [11] = assay: Induction of cell cycle arrest in human PC3 cells assessed as accumulation at G2/M phase at 1 uM after 48 hrs by propidium iodide staining based flow cytometry (reference value: 22.24%); type: functional
[12] = target: Protein cereblon/Cyclin-dependent kinase 4 (Homo sapiens) (UniProt P11802+Q96SW2); assay: Protac activity at CRBN/CDK4 in AR-negative human PC3 cells assessed as induction of CDK4 protein degradation at 500 nM after 24 hrs by Western blot analysis; type: cell-based; details: PC-3
Method in brief: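 PC-3 cells treated with 500 nM degrader for varying times. Lysates blotted for CDK2, CDK4, CDK6, CDK9, c-Myc and Mcl-1, each at 1/1000 primary antibody, with β-tubulin reference and chemiluminescent detection.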

[13] = target: Protein cereblon/Cyclin-dependent kinase 2 (Homo sapiens) (UniProt P24941+Q96SW2); assay: Protac activity at CRBN/CDK2 in AR-negative human PC3 cells assessed as induction of CDK2 protein degradation at 50 nM after 12 hrs by Western blot analysis; type: cell-based; details: PC-3; method in brief: as §3
PC-3 [14] = assay: Induction of cell cycle arrest in human PC3 cells assessed as accumulation at G2/M phase at 250 nM after 48 hrs by propidium iodide staining based flow cytometry (reference value: 22.24%); type: functional

Sequence of CDK9/cyclin T1 (O60563 whole entry): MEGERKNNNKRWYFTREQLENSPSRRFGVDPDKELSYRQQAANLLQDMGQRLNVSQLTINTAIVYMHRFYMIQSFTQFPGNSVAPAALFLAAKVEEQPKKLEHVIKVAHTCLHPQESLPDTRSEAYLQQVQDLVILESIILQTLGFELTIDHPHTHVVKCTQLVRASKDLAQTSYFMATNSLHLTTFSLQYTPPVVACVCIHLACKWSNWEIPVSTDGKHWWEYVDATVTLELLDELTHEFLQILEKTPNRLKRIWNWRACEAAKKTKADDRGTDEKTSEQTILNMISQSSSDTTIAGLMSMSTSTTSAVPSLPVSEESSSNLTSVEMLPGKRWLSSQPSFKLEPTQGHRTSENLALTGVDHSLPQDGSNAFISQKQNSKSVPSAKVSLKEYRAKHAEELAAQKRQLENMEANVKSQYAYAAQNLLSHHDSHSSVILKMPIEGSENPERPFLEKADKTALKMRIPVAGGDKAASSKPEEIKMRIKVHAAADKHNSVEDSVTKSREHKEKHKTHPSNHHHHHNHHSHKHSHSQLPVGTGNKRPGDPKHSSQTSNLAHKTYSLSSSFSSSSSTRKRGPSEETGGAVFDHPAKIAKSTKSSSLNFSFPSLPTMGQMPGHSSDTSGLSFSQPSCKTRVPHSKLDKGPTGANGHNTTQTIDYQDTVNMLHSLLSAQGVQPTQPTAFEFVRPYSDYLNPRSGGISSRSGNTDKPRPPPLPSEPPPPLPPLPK
Sequence of CDK9/cyclin T1 (P50750 whole entry): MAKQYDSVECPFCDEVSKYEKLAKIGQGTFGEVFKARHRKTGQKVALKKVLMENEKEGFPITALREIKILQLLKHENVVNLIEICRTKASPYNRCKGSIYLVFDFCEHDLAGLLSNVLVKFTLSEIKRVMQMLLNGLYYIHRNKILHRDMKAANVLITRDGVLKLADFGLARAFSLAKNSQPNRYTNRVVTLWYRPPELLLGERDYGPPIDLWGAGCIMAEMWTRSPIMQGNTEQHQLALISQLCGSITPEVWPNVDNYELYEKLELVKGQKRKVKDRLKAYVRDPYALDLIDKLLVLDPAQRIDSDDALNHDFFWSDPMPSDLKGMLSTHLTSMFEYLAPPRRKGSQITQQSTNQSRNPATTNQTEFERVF
Sequence of Protein cereblon/Cyclin-dependent kinase 4 (Homo sapiens) (P11802 2-303 limits assumed): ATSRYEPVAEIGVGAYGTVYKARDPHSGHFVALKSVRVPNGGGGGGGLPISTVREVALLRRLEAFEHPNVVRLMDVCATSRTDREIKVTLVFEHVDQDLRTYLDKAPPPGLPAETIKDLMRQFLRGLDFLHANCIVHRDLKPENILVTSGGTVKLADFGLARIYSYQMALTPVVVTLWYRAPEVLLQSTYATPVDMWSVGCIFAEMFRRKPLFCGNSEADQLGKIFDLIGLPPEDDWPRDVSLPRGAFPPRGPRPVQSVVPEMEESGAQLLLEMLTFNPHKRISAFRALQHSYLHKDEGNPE
Sequence of Protein cereblon/Cyclin-dependent kinase 4 (Homo sapiens) (Q96SW2 whole entry partner): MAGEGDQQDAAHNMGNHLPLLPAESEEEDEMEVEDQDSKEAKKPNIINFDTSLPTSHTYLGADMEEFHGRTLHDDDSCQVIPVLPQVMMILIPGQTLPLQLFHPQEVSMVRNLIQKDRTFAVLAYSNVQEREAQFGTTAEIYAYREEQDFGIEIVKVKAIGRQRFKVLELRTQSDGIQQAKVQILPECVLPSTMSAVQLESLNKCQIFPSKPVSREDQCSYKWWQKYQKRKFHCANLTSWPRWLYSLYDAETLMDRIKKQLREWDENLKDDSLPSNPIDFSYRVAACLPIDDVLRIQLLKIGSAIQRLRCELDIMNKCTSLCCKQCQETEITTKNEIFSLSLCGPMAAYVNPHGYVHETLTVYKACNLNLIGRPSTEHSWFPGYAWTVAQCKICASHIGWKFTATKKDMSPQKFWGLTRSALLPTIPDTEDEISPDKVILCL

Activity [1]: inactive | Activity [2]: Active | Activity [3]: inactive | Activity [4]: Active | Activity [7]: Active | Activity [9]: inactive | Activity [10]: Active | pIC50 (CDK2/Cyclin A2): 8.13 | pIC50 (CDK9/cyclin T1): 7.84 | Activity [12]: inactive | Activity [13]: Active
SMILES: O=C(CCC(=O)N1CCN(Cc2ccc(NC(=O)c3n[nH]cc3Nc3ncnc4[nH]ccc34)cc2)CC1)NCCNc1cccc2c1C(=O)N(C1CCC(=O)NC1=O)C2=O (configuration not stated)
pIC50 (L02): 5.10 | Activity (PC-3 [5]): 53.95% | Activity (PC-3 [6]): 36% | Activity (PC-3 [8]): 50.15% | Activity (PC-3 [11]): 36.82% | Activity (PC-3 [14]): 22.13%
